Assay outcomes from PubChem BioAssay.
This is a sample that favours compounds with a hit; in the whole collection about 1.9% have one here.
p47phox inh = blocks human p47phox regulatory protein of NADPH oxidases; p47phox/p22phox peptide binding, fluorescence polarization, 2 h; inhibition, % at 24.7 µM; 220,000 compounds, 0.53% hits;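 active = inhibition above about 30%, limit read from the data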;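 also: 0% = p47phox with labelled peptide and 100% = labelled peptide alone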
Target sequence (P14598 whole entry, looked up): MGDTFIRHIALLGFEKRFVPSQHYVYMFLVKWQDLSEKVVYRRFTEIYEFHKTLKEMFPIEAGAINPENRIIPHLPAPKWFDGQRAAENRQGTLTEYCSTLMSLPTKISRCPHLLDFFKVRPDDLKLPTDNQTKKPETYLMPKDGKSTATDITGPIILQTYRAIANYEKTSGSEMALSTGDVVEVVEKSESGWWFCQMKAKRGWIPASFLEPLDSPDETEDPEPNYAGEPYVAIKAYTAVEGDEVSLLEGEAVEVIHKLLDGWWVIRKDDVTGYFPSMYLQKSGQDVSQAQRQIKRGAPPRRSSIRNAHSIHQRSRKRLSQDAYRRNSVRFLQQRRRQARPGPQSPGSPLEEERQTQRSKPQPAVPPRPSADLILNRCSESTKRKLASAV
RAM inhibit = yeast RAM network inhibition; 190,000 compounds, 1.8% hits; S. cerevisiae dse1pr::URA3 reporter, 5-FOA growth OD615, 2 d; analog-sensitive cbk1-as2 kinase mutant strain; AID 868; inhibition, % at 50 µM;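 active = inhibition above a set limit, 3 SD over mean compound inhibition, cut at about 8.4% in these data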;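 also: 0% = DMSO-only wells with no growth and 100% = 10 µM 1-NA-PP1 full growth; inhibition rescues growth on 5-FOA so higher OD means more RAM inhibition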
pCIP destab = lowers stability of the mouse p/CIP coactivator protein; 290,000 compounds, 0.01% hits; Q05BA5; F442A p/CIP-EGFP cells, EGFP fluorescence, 16 h; decrease of EGFP signal, % at 10 µM; AID 1984;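 active = EGFP signal decrease of at least 30% at 10 µM or well 3 SD below plate mean, unless failing retest; inactive = the rest, including hits failing retest or dose response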
Dynein transport = blocks dynein driven cargo transport along microtubules; 220,000 compounds, 0.47% hits; z-score, hits read low; 3617.4 mouse cells, GR-EGFP nuclear translocation imaging; test concentration mostly 20 µM; stimulated with dexamethasone, 1 µM; stronger effect = lower value;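 active = plate z-score of nuclear minus cytoplasmic receptor signal below a set negative limit, without overly bright fluorescence or cell loss, cut at about -3.5 in these data, passing the limit was not always enough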;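 also: z-score of nuclear minus cytoplasmic ring GR-EGFP intensity difference per well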
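Buffer or medium: tet-free, stripped-serum medium; reagent: dexamethasone at 1.0 µM final, 30 min; incubation: 48 h induction, 1 h compound, 30 min dex at 37 °C; measured by: formaldehyde fixation, Hoechst nuclear stain, 10x automated fluorescence imaging; read-out: nuclear-to-cytoplasmic GR-EGFP distribution per well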
Starred values were filed as active, the others as inactive; x = no result shown; + = active, no number.

SMILES | p47phox inh | RAM inhibit | pCIP destab | Dynein transport
CC1CCN(CCCCOc2ccccc2-c2ccccc2)CC1 | 1 | -1 | 3 | -0.097
CSCCC(NS(=O)(=O)c1ccc(Cl)cc1)C(=O)OCc1c(Cl)cccc1Cl (stereo not drawn) | 0 | 7 | -4 | -0.074
O=C(C1CC1c1ccccc1)N1CCN(c2cccc(Cl)c2)CC1 (stereo not drawn) | -54 | 9.5* | -11 | -0.93
O=C(CSc1nccc(=O)[nH]1)NCc1ccco1 | -17 | x | -10 | -0.62
COc1ccc(C(=O)CSc2nc(SC)ns2)cc1OC | -10 | 5 | -14 | -0.18
CCOCCCNC(=O)C(Cc1ccccc1)NS(=O)(=O)c1ccc2c(c1)c(=O)n(C)c(=O)n2C (stereo not drawn) | 0 | 0 | -15 | -0.57
CCCCn1nnc(NC(=O)c2ccc(-c3cccc(Cl)c3)o2)n1 | -21 | 8.4* | 2 | 2.1
O=C(CN1C(=O)COc2ccccc21)N1CCN(C2CCCCC2)CC1 | x | x | -3 | x
CN(C)c1ccc(/C=C(\Cl)c2nc3ccccc3s2)cc1 | -27 | 8.6* | -10 | -0.95
COc1cccc(C(=O)OCCNC(=O)c2cccnc2)c1 | x | x | -8 | x
C=CCN1C(=O)C(Cc2ccc(OCC)cc2)S/C1=N\N=C\c1cccs1 (stereo not drawn) | -11 | 9.3* | -14 | 1.9
Cc1cc(C)c(C#N)c(SCC2COc3ccccc3O2)n1 (stereo not drawn) | -17 | 8.5* | -49 | -0.34
CN(C)c1ccc(/C=C(\C#N)C(=O)c2ccccc2)cc1 | 52* | x | 4 | -0.02
Cc1cccc(NC(=O)c2cc(S(=O)(=O)N3CCc4ccccc43)cn2C)c1C | x | x | 1 | x
Cc1cc(C(=O)OCC(=O)Nc2ccc(S(N)(=O)=O)cc2)c2ccccc2n1 | -6 | 3 | 62* | 0.2
Cc1ccc2nc(SCc3cccc([N+](=O)[O-])c3)nc(C)c2c1 | -20 | 11* | -8 | -0.28
Cc1ccc(C)c(CN2CCNC2=O)c1 | 137* | 1 | -3 | 0.86
CN(C)c1ccc(N=Nc2ccc(S(=O)(=O)O)cc2)c2ccccc12 | -32 | 10* | -2 | -0.65
COc1ccc(S(=O)(=O)N2CCC(C(=O)N[C@H](C(=O)NC3CCCC3)C(C)C)CC2)cc1 | x | x | -6 | x
CCc1cc(CNC(=O)CC2C(=O)NCCN2Cc2c(F)cccc2Cl)on1 (stereo not drawn) | 91* | 1 | -19 | -0.59
CN(Cc1cccc2ccccc12)C(=O)c1cc(COc2c(F)cccc2F)on1 | -1 | 6 | -10 | -0.56
O=C(NC(=S)Nc1ccc(Cl)cc1)c1ccccc1 | -6 | x | -4 | -0.23
O=C(Nc1ccc(F)cc1)/C(=C1/CCCCCN1)[N+](=O)[O-] | -20 | x | -15 | 0.17
CCOC(=O)c1c(-c2cccc([N+](=O)[O-])c2)csc1NC(=O)C1CCCCC1 | -15 | 8.6* | 0 | x
O=C1NCCCC2c3cc(O)c4ccccc4c3OC12N1CCCCC1 (stereo not drawn) | 30* | 0 | -13 | -1.6
SMILES | p47phox inh | RAM inhibit | pCIP destab | Dynein transport
CCOc1nc(-c2ccccc2)ccc1-c1noc(-c2cccs2)n1 | -20 | 11* | -1 | -0.22
COc1ccc(-c2nnn(CC(=O)NCc3ccc4c(c3)OCO4)n2)cc1OC | 34* | 0 | -30 | 2.9
Cc1ccc(-c2c(C)n([O-])c3c([n+]2=O)CCCCC3)cc1 | -1 | 0 | -8 | -0.26
Cc1ccc(Cn2ncc3c(N4CCN(c5ccccc5C)CC4)ncnc32)cc1 | 0 | 10* | -12 | -0.63
Oc1oc(-c2ccccc2)nc1C=Nc1ccccc1 | 44* | 2 | -19 | -0.72
CCOC(=O)c1c(S(=O)(=O)N(C)C2CCCCC2)c(C)n(C)c1C | x | x | 3 | x
CSC1=N/C(=C\c2cccnc2)C(=O)N1c1ccccc1 | -11 | -1 | -15 | 1.6
O=C(Nc1ccc(Cl)cc1)Nc1ccccc1Sc1ncc([N+](=O)[O-])s1 | -25 | x | 3 | -1.9
CC1Cc2ccccc2N1C(=O)CSc1nnnn1Cc1ccccc1 (stereo not drawn) | -2 | 8.7* | -2 | 0.35
CCc1ccc(NC(=O)CSc2nnc(-c3n[nH]c4ccccc34)n2-c2ccccc2)cc1 | -3 | 4 | 0 | -0.32
O=C1CN(C(=O)CSc2nc(-c3ccc(Cl)cc3)cs2)c2ccccc2N1 | -56 | 1 | -4 | -0.6
Cc1ccc(S(=O)(=O)NCCSc2nnnn2-c2cc(C)ccc2C)cc1 | -2 | 10* | -15 | -0.76
Cn1c(Cc2ccccc2)nnc1SCC(=O)N1CCN(c2ccccc2)CC1 | -16 | 2 | 5 | -0.13
COc1ccccc1C(=O)N/C(=C\c1cn(S(=O)(=O)N(C)C)c2ccccc12)C(=O)N1CCCCC1 | x | x | -3 | x
Cc1ccccc1CC(=O)N1CCCC(CNC(=O)c2ccc(F)cc2)C1 (stereo not drawn) | x | x | 8 | x
S=C(Nc1cccc(Cl)c1)N(CCCN1CCCC1)Cc1cccn1Cc1ccc(Cl)cc1 | 43* | 5 | -2 | 0.55
O=C(CCN1C(=O)/C(=C\c2ccc(F)cc2)SC1=S)Nc1ccccc1 | x | x | -5 | x
CCOC(=O)C1C(c2ccc(O)c(O)c2)NC(=S)NC1(O)C(F)(F)F (stereo not drawn) | -10 | -1 | 2 | 0.052
Cc1ccc(NC(=O)CSc2nnc(-c3cc(C)[nH]n3)n2N)c(C)c1 | x | x | -21 | x
CCCn1nc(NC(=O)c2ccccn2)c2cc3cc(C)ccc3nc21 | -13 | 9.2* | -4 | -0.35
N=C1C(=O)OCC1c1ccccc1NC(=O)c1ccccc1 (stereo not drawn) | -2 | 1 | 6 | -0.37
O=C(NCc1cccc(Cl)c1)c1ccc(-c2csnn2)cc1 | 116* | x | 6 | 0.2
O=[N+]([O-])c1ccc(Sc2nnnn2-c2ccccc2)c(Cl)c1 | -4 | 4 | -1 | -0.33
CN1CCN(C(=O)C2=C[C@@H](c3csc4ccccc34)C[C@@H](OCc3ccc(CO)cc3)O2)CC1 | x | 0 | -15 | 1.3
COc1cc(OC)cc(-c2nc(-c3cc4cc(C)ccc4nc3OC)no2)c1 | -29 | 2 | -6 | -0.12
SMILES | p47phox inh | RAM inhibit | pCIP destab | Dynein transport
C#CCOCCOCCOCCNc1nc(N2CCN(C(=O)[C@H](Cc3cc4ccccc4[nH]3)n3cc([C@@H](N)C(C)CC)nn3)CC2)nc(N2CCN(C(=O)[C@H](Cc3cc4ccccc4[nH]3)n3cc([C@@H](N)Cc4ccc(O)cc4)nn3)CC2)n1 (stereo partly drawn) | 79* | -1 | -9 | -0.56
Cc1cc(C(=O)COC(=O)c2ccc(Br)o2)c(C)n1Cc1ccco1 | -18 | 10* | -4 | 1.6
COc1cc(C2NC(=O)NC(C)=C2C(=O)OCC2CCCCC2)ccc1O (stereo not drawn) | x | x | -5 | x
CC(C)NS(=O)(=O)c1ccc(CCC(=O)Nc2cc(Cl)ccc2Oc2ccccc2)cc1 | -12 | 8.8* | 1 | -0.38
COc1ccc(C(=O)NNC(=O)CCn2nnc(-c3ccc(C)cc3)n2)cc1OC | 5 | 9.2* | 11 | 0.12
COc1ccc(C2c3c(-c4ccccc4O)n[nH]c3C(=O)N2CCc2ccc(OC)c(OC)c2)cc1 (stereo not drawn) | -3 | 11* | -3 | 1.2
Cc1ccc(-n2sc3ccccc3c2=O)cc1 | 101* | 3 | 12 | -1.5
CCC(=O)NC(/C=C/c1ccccc1)c1cc([N+](=O)[O-])c2cccnc2c1O (stereo not drawn) | -81 | 11* | 0 | 0.42
